A word on the Ki: it is the equilibrium dissociation constant of an inhibitor or competing ligand from its target. Read a high Ki as weaker binding. As usually defined, the IC50 is the midpoint of a concentration-inhibition curve.

We go through 25 molecules from ChEMBL document CHEMBL1156300, “Identification of pyridazino[4,5-b]indolizines as selective PDE4B inhibitors” (Bioorg Med Chem Lett, 2010).

For data set [1], the target named is T1, 3',5'-cyclic-AMP phosphodiesterase 4B (Homo sapiens, UniProt Q07343). Briefly: Displacement of [methyl-3H]rolipram from PDE4B3 expressed in CHO cells after 1 hr by scintillation counting. The class given is cell-based.
Data set [2] concerns the target T2, 3',5'-cyclic-AMP phosphodiesterase 4D (Homo sapiens, UniProt Q08499). The data set can be described thus: Displacement of [methyl-3H]rolipram from PDE4D4 expressed in CHO cells after 1 hr by scintillation counting. The class given is cell-based.
The nature of data set [3]: Selectivity ratio Ki for PDE4D4 to Ki for PDE4B3. The procedure, abridged:
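Ki ratio, PDE4D over PDE4B, from [3H]-rolipram displacement in CHO lysates expressing PDE4D4 or PDE4B3 (2.5 nM radioligand, 30 °C for 1 h, Cheng–Prusoff Ki).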

Data set [4] concerns the target T1, 3',5'-cyclic-AMP phosphodiesterase 4B. Briefly: Inhibition of PDE4B3 expressed in CHO cells assessed as isoproterenol-induced [125I]cAMP accumulation after 15 mins by scintillation counting. The class given is cell-based. On the technique in general: Cyclic AMP is a second messenger, typically raised through Gs and lowered through Gi signalling.
The target of data set [5] is T2, 3',5'-cyclic-AMP phosphodiesterase 4D. The data set can be described thus: Inhibition of PDE4D4 expressed in CHO cells assessed as isoproterenol-induced [125I]cAMP accumulation after 15 mins by scintillation counting. The class given is cell-based.
Data set [6] is described as follows: Inhibition of PDE1.
Data set [7] is described as follows: Inhibition of PDE2.
Data set [8] in a line: Inhibition of PDE3.
Data set [9] in a line: Inhibition of PDE5.
The nature of data set [10]: Inhibition of PDE6.
The nature of data set [11]: Selectivity ratio of IC50 for PDE4A to IC50 for PDE4B3.
Data set [12] can be described thus: Selectivity ratio of IC50 for PDE4C to IC50 for PDE4B3.
In data set [13] the target is Voltage-gated inwardly rectifying potassium channel KCNH2 (Homo sapiens, UniProt Q12809). Briefly: Inhibition of human ERG.
Sequence of Voltage-gated inwardly rectifying potassium channel KCNH2 (Q12809 whole entry): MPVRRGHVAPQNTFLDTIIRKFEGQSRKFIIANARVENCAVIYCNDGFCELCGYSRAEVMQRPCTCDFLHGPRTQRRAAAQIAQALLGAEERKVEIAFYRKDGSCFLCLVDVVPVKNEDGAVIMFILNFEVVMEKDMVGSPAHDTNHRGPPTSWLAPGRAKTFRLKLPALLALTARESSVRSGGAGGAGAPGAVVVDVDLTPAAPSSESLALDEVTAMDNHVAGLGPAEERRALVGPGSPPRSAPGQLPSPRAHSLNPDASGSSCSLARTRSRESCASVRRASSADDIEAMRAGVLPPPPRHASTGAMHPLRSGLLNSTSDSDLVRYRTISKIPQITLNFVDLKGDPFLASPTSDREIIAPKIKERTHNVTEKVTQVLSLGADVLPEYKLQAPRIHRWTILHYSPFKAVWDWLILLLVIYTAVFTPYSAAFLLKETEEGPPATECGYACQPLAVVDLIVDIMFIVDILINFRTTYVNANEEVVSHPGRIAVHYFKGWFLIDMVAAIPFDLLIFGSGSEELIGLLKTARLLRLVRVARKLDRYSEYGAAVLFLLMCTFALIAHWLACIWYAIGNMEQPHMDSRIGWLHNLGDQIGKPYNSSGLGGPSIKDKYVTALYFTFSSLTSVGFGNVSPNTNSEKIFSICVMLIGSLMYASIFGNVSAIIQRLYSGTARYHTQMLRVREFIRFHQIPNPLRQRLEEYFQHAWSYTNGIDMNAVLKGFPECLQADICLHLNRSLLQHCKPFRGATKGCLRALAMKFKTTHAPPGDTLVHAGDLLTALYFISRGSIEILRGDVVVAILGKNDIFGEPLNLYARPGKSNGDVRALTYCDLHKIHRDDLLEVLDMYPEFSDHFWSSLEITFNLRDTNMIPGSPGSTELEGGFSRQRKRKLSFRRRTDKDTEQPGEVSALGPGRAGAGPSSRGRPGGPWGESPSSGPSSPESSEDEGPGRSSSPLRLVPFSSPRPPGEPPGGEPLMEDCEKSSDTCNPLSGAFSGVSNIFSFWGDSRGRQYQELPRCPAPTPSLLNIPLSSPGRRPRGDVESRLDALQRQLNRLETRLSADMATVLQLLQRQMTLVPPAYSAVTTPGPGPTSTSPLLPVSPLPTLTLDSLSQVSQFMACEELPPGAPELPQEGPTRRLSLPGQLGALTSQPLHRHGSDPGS

T1 sequence (Q07343 whole entry): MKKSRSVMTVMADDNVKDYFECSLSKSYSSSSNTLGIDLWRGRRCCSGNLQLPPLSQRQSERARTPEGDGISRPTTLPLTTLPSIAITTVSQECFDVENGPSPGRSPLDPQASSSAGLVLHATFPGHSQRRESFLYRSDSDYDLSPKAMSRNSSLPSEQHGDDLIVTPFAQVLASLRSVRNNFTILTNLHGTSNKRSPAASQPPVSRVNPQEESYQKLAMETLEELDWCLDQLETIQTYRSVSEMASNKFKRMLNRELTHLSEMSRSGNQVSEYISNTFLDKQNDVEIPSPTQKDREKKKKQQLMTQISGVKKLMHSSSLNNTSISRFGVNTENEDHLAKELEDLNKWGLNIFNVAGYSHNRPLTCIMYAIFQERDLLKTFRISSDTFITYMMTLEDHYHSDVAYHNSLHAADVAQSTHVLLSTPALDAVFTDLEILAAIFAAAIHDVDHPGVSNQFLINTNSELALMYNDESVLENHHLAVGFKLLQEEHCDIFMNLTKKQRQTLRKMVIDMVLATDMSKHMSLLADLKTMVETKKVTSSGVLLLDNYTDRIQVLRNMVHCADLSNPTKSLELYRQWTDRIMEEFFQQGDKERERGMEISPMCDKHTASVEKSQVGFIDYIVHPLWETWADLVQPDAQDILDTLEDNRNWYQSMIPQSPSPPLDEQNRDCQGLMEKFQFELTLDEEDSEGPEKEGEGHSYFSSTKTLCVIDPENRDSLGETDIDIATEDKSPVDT
T2 sequence (Q08499 whole entry): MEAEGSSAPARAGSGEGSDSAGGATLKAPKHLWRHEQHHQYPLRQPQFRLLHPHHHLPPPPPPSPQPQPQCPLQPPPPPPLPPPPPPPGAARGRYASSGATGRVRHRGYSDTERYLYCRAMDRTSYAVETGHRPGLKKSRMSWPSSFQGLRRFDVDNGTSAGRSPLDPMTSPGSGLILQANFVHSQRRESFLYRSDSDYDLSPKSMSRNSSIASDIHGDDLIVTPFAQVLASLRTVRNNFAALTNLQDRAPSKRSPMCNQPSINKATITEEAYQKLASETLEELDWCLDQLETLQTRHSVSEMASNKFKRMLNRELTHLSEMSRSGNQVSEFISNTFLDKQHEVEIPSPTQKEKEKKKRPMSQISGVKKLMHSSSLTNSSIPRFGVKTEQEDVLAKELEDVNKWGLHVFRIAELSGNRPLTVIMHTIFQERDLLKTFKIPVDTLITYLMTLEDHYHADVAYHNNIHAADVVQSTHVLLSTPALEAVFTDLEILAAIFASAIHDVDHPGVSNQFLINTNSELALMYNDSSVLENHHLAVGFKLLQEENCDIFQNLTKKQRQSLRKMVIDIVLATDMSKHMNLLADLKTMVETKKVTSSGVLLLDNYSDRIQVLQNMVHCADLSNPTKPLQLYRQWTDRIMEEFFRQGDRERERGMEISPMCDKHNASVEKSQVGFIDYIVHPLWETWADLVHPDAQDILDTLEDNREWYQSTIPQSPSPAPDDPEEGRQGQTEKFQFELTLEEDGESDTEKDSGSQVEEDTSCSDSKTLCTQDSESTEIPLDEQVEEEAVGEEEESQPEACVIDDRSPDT

As to `O=C(c1cccnc1)N1CCN(CCCNc2nnc(-c3cccc(F)c3)c3c2cc2ccccn23)CC1`, the Ki came to 0.413 µM in data set [1] and 19 µM in data set [2]. Further, in data set [3], the Ratio Ki is 46.
On the same counts, the results for `Cc1cc2c(NCCCN3CCN(C(=O)c4cnccn4)CC3)nnc(-c3cccc([N+](=O)[O-])c3)c2n1C` are 0.077 µM, 4.44 µM and 58.
With `c1ccc(-c2nnc(NCCCN3CCN(c4ncccn4)CC3)c3cc4ccccn4c23)cc1`, the Ki in [1] turned out to be 2.6 µM; in data set [2], 59 µM. For the same molecule, in data set [3], the Ratio Ki worked out at 23. Moreover, the IC50 in data set [4] is 13.2 µM; in data set [5], above 100 µM.
Regarding `O=C(C1CCCC1)N1CCN(CCCNc2nnc(-c3cccc(F)c3)c3c2cc2ccccn23)CC1`, the Ki in data set [1] stood at 14 µM; in [2], 61 µM. In [3], the Ratio Ki was 4.
On to `Clc1cccc(-c2nnc(NCCCN3CCN(c4ncccn4)CC3)c3cc4ccccn4c23)c1`, for which the Ki in data set [1] is 2.01 µM; in data set [2], 14.2 µM. Moreover, the Ratio Ki in data set [3] is 7.
As to `O=C(c1cnccn1)N1CCN(CCCNc2nnc(-c3ccccc3)c3c2cc2ccccn23)CC1`, the Ki in data set [1] came to 0.041 µM; in data set [2], 8.37 µM. In addition, the Ratio Ki in [3] was 205. For the same molecule, the IC50 is 6.7 µM in data set [4] and above 100 µM in data set [5].
On to `CC(=O)N1CCN(CCCNc2nnc(-c3cccc(F)c3)c3c2cc2ccccn23)CC1`, for which the Ki in data set [1] is 1.9 µM; in data set [2], above 100 µM. For the same molecule, in [3], the Ratio Ki is above 53.
As to `Cc1cc2c(NCCCN3CCN(C(=O)c4cncs4)CC3)nnc(-c3cccc([N+](=O)[O-])c3)c2n1C`, the values for the Ki in data set [1] and in [2] were 0.222 µM and 12.7 µM, respectively. Besides, the Ratio Ki in data set [3] turned out to be 57.
In the case of `O=C(c1cnccn1)N1CCN(CCCNc2nnc(-c3cccc([N+](=O)[O-])c3)c3c2cc2ccccn23)CC1`, the values for the Ki in [1] and in data set [2] were 0.0056 µM and 0.147 µM, respectively. Besides, in data set [3], the Ratio Ki was found to be 26. Also, the IC50 in [4] was 0.389 µM; in [5] it was 4.9 µM; in data set [6], above 10 µM; in data set [7], above 10 µM; in data set [8] it was above 10 µM; in data set [9] it was above 10 µM. This molecule also came in with an IC50 in data set [10] above 10 µM. Also, the Ratio IC50 in [11] and in [12] was above 5 throughout. Also, the “inhibition (INH)” value in data set [13] is “Active”.
Turning to `Cc1cccc(-c2nnc(NCCCN3CCN(c4ncccn4)CC3)c3cc4ccccn4c23)c1`, the Ki was found to be 4.3 µM in [1] and 54.4 µM in [2]. Moreover, the Ratio Ki in [3] is 13.
Regarding `Fc1cccc(-c2nnc(NCCCN3CCN(c4ncccn4)CC3)c3cc4ccccn4c23)c1`, the values for the Ki in data set [1] and in data set [2] were 2.7 µM and 83 µM, respectively. Also, the Ratio Ki in data set [3] came out at 29.
In the case of `Cc1cc2c(NCCCN3CCN(C(=O)c4cccnc4)CC3)nnc(-c3cccc([N+](=O)[O-])c3)c2n1C`, the results for the Ki in data set [1] and in data set [2] were 0.432 µM and 15.3 µM, respectively. In [3], the Ratio Ki was determined as 35.
On the same counts, the results for `Cc1cc2c(NCCCN3CCN(C(=O)c4ccncc4)CC3)nnc(-c3cccc([N+](=O)[O-])c3)c2n1C` are 52.2 µM, above 100 µM and above 2.
On the same counts, the results for `Cc1cc2c(NCCCN3CCN(C(=O)c4ccccn4)CC3)nnc(-c3cccc([N+](=O)[O-])c3)c2n1C` are 0.238 µM, 11.5 µM and 48.
On the same counts, the results for `Cc1cc2c(NCCCN3CCN(C(=O)c4ncccn4)CC3)nnc(-c3cccc([N+](=O)[O-])c3)c2n1C` are 1 µM, above 100 µM and above 100.
`Cc1cc2c(NCCCN3CCN(C(=O)c4csnn4)CC3)nnc(-c3cccc([N+](=O)[O-])c3)c2n1C`: the values for the Ki in data set [1] and in [2] were 0.977 µM and 48.6 µM, respectively. Moreover, the Ratio Ki in [3] stood at 50.
On the same counts, the results for `O=C(c1ccccn1)N1CCN(CCCNc2nnc(-c3cccc(F)c3)c3c2cc2ccccn23)CC1` are 0.241 µM, 18 µM and 75.
`O=[N+]([O-])c1cccc(-c2nnc(NCCCN3CCN(c4ncccn4)CC3)c3cc4ccccn4c23)c1`: the Ki in [1] is 0.21 µM; in data set [2], 2.4 µM. In addition, the Ratio Ki in [3] was 11.
On the same counts, the results for `Cc1cc2c(NCCCN3CCN(C(=O)c4ccnnc4)CC3)nnc(-c3cccc([N+](=O)[O-])c3)c2n1C` are 4.44 µM, 51.2 µM and 12.
`Cn1cccc1C(=O)N1CCN(CCCNc2nnc(-c3cccc(F)c3)c3c2cc2ccccn23)CC1`: the results for the Ki in data set [1] and in data set [2] were 5.2 µM and 65 µM, respectively. The Ratio Ki in [3] amounted to 12.
On the same counts, the results for `O=C(c1ccccc1)N1CCN(CCCNc2nnc(-c3cccc(F)c3)c3c2cc2ccccn23)CC1` are 2.7 µM, 22.2 µM and 8.
On the same counts, the results for `Cc1cc2c(NCCCN3CCN(C(=O)c4ccno4)CC3)nnc(-c3cccc([N+](=O)[O-])c3)c2n1C` are 5.08 µM, above 100 µM and above 20.
On the same counts, the results for `Brc1cccc(-c2nnc(NCCCN3CCN(c4ncccn4)CC3)c3cc4ccccn4c23)c1` are 1.44 µM, 17.5 µM and 12.
As for `N#Cc1cccc(-c2nnc(NCCCN3CCN(c4ncccn4)CC3)c3cc4ccccn4c23)c1`, the Ki is 1.03 µM in [1] and 3.35 µM in data set [2]. Also, the Ratio Ki in [3] amounted to 3.
In the case of `CCC(=O)N1CCN(CCCNc2nnc(-c3cccc(F)c3)c3c2cc2ccccn23)CC1`, the figures for the Ki in data set [1] and in data set [2] were 4.9 µM and above 100 µM, respectively. Besides, the Ratio Ki in data set [3] was above 20.
